Reference: ChEMBL document CHEMBL1949601, “γ-Carbolines: a novel class of cannabinoid agonists with high aqueous solubility and restricted CNS penetration” (Bioorg Med Chem Lett, 2012)

Key:
Cannabinoid receptor 1 [1] = target: Cannabinoid receptor 1 (Homo sapiens, UniProt P21554); experiment: Agonist activity at human CB1 receptor expressed in HEK293 EBNA cells by [35S]GTPgamma binding assay; format: functional, cell-based
Cannabinoid receptor 2 = Cannabinoid receptor 2 (Homo sapiens, UniProt P34972); experiment: Binding affinity to human CB2 receptor
Sequence of Cannabinoid receptor 2 (P34972 whole entry): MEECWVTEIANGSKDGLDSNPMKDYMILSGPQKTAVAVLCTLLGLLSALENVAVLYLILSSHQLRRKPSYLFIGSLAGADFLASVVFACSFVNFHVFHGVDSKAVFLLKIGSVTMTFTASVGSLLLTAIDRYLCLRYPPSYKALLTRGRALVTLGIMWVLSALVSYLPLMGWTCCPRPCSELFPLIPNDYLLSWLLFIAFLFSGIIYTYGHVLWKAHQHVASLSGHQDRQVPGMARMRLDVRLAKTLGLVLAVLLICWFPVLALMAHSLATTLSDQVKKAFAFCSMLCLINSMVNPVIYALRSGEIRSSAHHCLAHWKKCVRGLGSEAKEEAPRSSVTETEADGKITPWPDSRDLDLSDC

Cannabinoid receptor 1 [2] = target: Cannabinoid receptor 1 (Rattus norvegicus, UniProt P20272); experiment: Agonist activity at CB1 receptor in rat brain tissue; format: functional, tissue-based
[3] = target: Adrenergic receptor alpha-1 (Rattus norvegicus) (UniProt P15823+P23944+P43140); experiment: Activity at rat alpha1adrenergic receptor at 10 uM
[4] = target: Alpha-2A adrenergic receptor (Homo sapiens) (UniProt P08913); experiment: Activity at human alpha2a adrenergic receptor at 10 uM
Sequence of Alpha-2A adrenergic receptor (Homo sapiens) (P08913 whole entry): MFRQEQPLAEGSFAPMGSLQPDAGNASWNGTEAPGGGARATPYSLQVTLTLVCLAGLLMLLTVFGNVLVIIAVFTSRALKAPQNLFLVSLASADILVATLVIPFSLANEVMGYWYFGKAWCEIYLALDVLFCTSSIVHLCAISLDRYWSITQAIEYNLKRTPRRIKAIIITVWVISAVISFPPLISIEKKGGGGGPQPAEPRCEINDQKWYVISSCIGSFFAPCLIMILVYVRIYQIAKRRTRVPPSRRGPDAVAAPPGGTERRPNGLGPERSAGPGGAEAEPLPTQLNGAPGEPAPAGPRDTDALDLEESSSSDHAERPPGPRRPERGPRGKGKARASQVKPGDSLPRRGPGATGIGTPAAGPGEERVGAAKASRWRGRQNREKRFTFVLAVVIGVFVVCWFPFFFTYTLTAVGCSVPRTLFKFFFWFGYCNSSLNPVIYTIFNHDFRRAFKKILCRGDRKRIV

[5] = target: D(2) dopamine receptor (Homo sapiens) (UniProt P14416); experiment: Activity at human dopamine2L receptor at 10 uM
[6] = target: Estrogen receptor (Homo sapiens) (UniProt P03372); experiment: Activity at human ERalpha receptor at 10 uM
Sequence of Estrogen receptor (Homo sapiens) (P03372 whole entry): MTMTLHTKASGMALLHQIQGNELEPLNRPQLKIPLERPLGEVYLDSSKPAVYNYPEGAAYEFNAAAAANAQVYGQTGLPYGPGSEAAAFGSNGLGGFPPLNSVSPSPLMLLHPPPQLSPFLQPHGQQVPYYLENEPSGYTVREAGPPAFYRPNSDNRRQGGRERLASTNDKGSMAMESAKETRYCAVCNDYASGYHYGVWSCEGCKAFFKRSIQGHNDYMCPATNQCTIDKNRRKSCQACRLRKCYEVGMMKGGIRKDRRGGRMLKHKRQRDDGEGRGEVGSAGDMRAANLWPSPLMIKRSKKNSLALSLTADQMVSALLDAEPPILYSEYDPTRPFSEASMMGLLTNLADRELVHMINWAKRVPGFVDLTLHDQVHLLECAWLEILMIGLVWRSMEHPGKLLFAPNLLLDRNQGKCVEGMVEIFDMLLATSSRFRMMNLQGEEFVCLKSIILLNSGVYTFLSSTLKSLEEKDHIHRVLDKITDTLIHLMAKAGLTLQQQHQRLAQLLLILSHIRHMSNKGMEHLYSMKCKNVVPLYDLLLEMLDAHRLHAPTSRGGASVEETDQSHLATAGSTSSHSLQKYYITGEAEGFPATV

Rattus norvegicus = species: Rattus norvegicus; experiment: Activity at rat GABAa receptor at 10 uM
[7] = target: Histamine H1 receptor (Homo sapiens) (UniProt P35367); experiment: Activity at human histamine H1 receptor at 10 uM
[8] = target: Muscarinic acetylcholine receptor M3 (Homo sapiens) (UniProt P20309); experiment: Activity at human M3 receptor at 10 uM
[9] = target: Sodium-dependent noradrenaline transporter (Homo sapiens) (UniProt P23975); experiment: Activity at human NET receptor at 10 uM
[10] = Activity at L-Type Calcium channel at 10 uM
[11] = target: Adenosine receptor A2a (Homo sapiens) (UniProt P29274); experiment: Activity at human A2a receptor at 10 uM
[12] = target: C-C chemokine receptor type 2 (Homo sapiens) (UniProt P41597); experiment: Activity at human CCR2b at 10 uM
[13] = target: Calcitonin gene-related peptide type 1 receptor (Homo sapiens) (UniProt Q16602); experiment: Activity at human CGRP receptor at 10 uM
Sequence of Calcitonin gene-related peptide type 1 receptor (Homo sapiens) (Q16602 whole entry): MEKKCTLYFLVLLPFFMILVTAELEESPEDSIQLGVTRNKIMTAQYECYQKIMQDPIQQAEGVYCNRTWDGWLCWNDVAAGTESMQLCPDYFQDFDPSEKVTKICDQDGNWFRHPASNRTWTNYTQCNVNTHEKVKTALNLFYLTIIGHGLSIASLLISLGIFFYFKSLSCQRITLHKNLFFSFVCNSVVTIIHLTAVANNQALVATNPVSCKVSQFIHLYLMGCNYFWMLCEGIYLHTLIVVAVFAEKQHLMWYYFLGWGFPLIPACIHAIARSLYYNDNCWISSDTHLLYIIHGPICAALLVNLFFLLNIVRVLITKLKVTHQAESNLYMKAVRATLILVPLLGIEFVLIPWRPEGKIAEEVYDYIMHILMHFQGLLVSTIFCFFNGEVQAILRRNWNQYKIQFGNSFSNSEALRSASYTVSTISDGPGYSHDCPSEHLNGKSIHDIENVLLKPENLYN

[14] = target: C-X-C chemokine receptor type 2 (Homo sapiens) (UniProt P25025); experiment: Activity at human CXCR2 receptor at 10 uM
Sequence of C-X-C chemokine receptor type 2 (Homo sapiens) (P25025 whole entry): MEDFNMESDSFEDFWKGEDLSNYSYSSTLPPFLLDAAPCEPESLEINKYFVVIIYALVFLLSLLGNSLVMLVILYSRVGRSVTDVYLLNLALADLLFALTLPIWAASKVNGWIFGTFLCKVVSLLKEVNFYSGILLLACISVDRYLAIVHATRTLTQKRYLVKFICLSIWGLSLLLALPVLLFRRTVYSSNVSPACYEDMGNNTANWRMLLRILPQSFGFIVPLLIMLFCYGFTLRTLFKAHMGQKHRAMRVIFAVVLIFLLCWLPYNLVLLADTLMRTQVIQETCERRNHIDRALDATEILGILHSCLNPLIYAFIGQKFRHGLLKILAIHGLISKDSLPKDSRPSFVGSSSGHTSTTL

[15] = target: Melanin-concentrating hormone receptor 1 (Homo sapiens) (UniProt Q99705); experiment: Activity at human MCH1 receptor at 10 uM
[16] = target: Muscarinic acetylcholine receptor M4 (Homo sapiens) (UniProt P08173); experiment: Activity at human M4 receptor at 10 uM
[17] = target: Glucagon-like peptide 1 receptor (Homo sapiens) (UniProt P43220); experiment: Activity at human GLP1 receptor at 10 uM
[18] = target: Vasopressin V1b receptor (Homo sapiens) (UniProt P47901); experiment: Activity at human V1B receptor at 10 uM
Sequence of Vasopressin V1b receptor (Homo sapiens) (P47901 whole entry): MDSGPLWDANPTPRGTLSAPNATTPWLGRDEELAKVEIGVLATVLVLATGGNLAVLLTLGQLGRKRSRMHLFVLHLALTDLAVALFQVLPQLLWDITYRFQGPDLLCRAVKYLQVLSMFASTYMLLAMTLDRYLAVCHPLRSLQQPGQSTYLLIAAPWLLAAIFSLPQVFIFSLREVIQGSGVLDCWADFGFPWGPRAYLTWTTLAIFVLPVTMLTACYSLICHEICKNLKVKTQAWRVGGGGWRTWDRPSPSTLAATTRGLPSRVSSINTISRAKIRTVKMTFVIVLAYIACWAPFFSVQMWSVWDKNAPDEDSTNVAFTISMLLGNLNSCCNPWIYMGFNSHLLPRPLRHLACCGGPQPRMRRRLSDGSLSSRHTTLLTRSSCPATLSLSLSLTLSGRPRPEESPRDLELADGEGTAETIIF

[19] = target: Adenosine receptor A3 (Rattus norvegicus) (UniProt P28647); experiment: Activity at rat A3 receptor at 10 uM
Sequence of Adenosine receptor A3 (Rattus norvegicus) (P28647 whole entry): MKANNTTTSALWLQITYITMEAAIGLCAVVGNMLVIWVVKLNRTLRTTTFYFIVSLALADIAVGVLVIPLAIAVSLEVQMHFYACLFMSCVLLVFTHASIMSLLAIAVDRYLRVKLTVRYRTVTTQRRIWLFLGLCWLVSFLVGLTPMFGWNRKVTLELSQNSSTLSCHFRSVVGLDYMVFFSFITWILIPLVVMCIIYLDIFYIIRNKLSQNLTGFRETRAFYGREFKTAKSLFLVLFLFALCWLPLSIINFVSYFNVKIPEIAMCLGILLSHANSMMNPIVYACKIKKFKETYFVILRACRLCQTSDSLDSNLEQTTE

[20] = target: N-formyl peptide receptor 2 (Homo sapiens) (UniProt P25090); experiment: Activity at human FPRL1 receptor at 10 uM
[21] = target: Delta-type opioid receptor (Homo sapiens, UniProt P41143); experiment: Inhibition of human DOR
Mu-type opioid receptor = Mu-type opioid receptor (Homo sapiens, UniProt P35372); experiment: Inhibition of human MOR
[22] = Fraction unbound in Sprague-Dawley rat plasma at 1 mg/kg, sc; format: ADME, organism-based; parameters: dose 1 mg/kg, route subcutaneous
[23] = Clearance in iv dosed Sprague-Dawley rat; format: ADME, organism-based; conditions: in vivo
[24] = Half life in iv dosed Sprague-Dawley rat; format: ADME, organism-based; conditions: in vivo
Cytochrome P450 1A2 = Cytochrome P450 1A2 (Homo sapiens, UniProt P05177); experiment: Inhibition of CYP1A2; format: ADME
Sequence of Cytochrome P450 1A2 (P05177 whole entry): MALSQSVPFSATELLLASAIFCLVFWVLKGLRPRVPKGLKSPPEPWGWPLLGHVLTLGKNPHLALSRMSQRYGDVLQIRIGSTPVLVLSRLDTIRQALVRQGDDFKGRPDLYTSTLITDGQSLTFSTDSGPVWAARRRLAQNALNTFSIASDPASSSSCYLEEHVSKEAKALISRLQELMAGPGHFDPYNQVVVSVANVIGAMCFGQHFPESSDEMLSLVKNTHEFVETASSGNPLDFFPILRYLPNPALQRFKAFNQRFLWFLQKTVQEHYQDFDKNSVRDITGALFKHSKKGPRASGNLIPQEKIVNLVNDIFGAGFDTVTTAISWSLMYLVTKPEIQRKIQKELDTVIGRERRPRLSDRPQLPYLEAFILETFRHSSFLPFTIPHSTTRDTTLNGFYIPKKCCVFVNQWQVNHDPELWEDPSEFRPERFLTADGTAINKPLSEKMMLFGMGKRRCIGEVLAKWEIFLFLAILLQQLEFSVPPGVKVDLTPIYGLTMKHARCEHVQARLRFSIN

Cytochrome P450 2C9 = Cytochrome P450 2C9 (Homo sapiens, UniProt P11712); experiment: Inhibition of CYP2C9; format: ADME
Sequence of Cytochrome P450 2C9 (P11712 whole entry): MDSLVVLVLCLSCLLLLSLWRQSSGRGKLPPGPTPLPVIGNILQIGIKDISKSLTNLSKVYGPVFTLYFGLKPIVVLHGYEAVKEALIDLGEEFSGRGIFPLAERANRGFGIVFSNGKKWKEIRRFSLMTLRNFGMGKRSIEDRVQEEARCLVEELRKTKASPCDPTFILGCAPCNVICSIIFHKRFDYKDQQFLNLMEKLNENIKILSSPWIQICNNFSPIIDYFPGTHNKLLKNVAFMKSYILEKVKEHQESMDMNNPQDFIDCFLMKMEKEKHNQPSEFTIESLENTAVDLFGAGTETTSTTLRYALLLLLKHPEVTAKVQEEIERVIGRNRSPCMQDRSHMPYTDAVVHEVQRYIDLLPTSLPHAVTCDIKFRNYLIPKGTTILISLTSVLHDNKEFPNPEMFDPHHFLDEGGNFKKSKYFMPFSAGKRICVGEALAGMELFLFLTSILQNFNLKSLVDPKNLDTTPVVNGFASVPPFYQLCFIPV

Cytochrome P450 2D6 = Cytochrome P450 2D6 (Homo sapiens, UniProt P10635); experiment: Inhibition of CYP2D6; format: ADME
Sequence of Cytochrome P450 2D6 (P10635 whole entry): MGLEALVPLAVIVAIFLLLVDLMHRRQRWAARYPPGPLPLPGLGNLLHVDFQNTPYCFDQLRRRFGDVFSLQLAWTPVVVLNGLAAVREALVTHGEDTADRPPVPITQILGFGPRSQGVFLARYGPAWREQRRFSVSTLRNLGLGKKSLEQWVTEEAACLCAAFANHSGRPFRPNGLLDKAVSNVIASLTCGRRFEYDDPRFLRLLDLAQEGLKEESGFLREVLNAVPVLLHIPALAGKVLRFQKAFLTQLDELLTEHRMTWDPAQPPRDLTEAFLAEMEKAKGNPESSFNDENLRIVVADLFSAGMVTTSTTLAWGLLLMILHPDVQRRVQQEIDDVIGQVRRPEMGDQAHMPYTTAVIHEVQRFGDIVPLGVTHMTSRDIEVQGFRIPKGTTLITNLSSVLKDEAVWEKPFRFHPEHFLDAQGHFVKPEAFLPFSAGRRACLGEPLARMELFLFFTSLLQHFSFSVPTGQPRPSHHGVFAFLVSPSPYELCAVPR

[25] = Dissociation constant, pKa of the compound; format: physicochemical
Cannabinoid receptor 1 [26] = target: Cannabinoid receptor 1 (Mus musculus, UniProt P47746); experiment: Agonist activity at CB1 receptor in field-stimulated mouse vas deferens; format: functional, tissue-based
Summary of the method: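 Isolated mouse vas deferens under electrical field stimulation, used as an intact tissue assay of CB1 agonism at the native receptor.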

Sequence of Cannabinoid receptor 1 (Homo sapiens, UniProt P21554) (P21554 whole entry): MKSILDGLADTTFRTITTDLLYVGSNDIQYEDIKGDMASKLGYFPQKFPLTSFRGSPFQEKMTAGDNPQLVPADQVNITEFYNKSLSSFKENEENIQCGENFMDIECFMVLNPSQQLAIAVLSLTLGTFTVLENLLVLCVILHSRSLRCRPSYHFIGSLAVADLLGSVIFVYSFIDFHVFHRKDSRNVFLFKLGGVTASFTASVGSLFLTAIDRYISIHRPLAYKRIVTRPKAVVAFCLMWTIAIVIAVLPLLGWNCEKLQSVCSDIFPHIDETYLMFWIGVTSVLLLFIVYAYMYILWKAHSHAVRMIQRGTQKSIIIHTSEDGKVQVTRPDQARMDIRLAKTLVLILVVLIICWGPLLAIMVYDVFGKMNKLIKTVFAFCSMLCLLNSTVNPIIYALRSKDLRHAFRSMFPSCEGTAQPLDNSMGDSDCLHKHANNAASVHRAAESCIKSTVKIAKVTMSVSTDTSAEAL

CCS(=O)(=O)n1c2c(c3cc(C(=O)N4CCC(C)CC4)ccc31)CN(C1CCOCC1)CC2
EC50 (Cannabinoid receptor 1 [1]): 49 nM | Ki (Cannabinoid receptor 2): 9 nM | EC50 (Cannabinoid receptor 1 [2]): 85 nM | Activity [3]: < 50% | Activity [4]: < 50% | Activity [5]: < 50% | Activity [6]: < 50% | Activity (Rattus norvegicus): < 50% | Activity [7]: < 50% | Activity [8]: < 50% | Activity [9]: < 50% | Activity [10]: < 50% | Activity [11]: < 50% | Activity [12]: < 50% | Activity [13]: < 50% | Activity [14]: < 50% | Activity [15]: < 50% | Activity [16]: < 50% | Activity [17]: < 50% | Activity [18]: < 50% | Activity [19]: < 50% | Activity [20]: < 50% | IC50 [21]: > 10000 nM | IC50 (Mu-type opioid receptor): > 10000 nM | fraction unbound [22]: 0.13 | clearance [23]: 28 mL/min/kg | half-life [24]: 37.8 min | IC50 (Cytochrome P450 1A2): > 20000 nM | IC50 (Cytochrome P450 2C9): > 20000 nM | IC50 (Cytochrome P450 2D6): > 20000 nM | pKa [25]: 6.9 | IC50 (Cannabinoid receptor 1 [26]): 1.9 nM
